For orientation: IC50 means the point on the concentration scale where inhibition reaches its midpoint. A word on the IC30: it is the concentration needed for an effect of 30%.

The text below walks through data of ChEMBL document CHEMBL2016433 (Bioorg Med Chem, 2012).

Assay [1] concerns MOLT-3. In words: Cytotoxicity against human MOLT3 cells assessed as cell viability after 24 hrs. It is filed as functional, cell-based. Conditions: MOLT-3, 24 h.
Assay [2] relates to HT-29. In words: Cytotoxicity against human HT-29 cells assessed as cell viability after 48 hrs. It counts as functional, cell-based. Conditions: HT-29, 48 h. In short, it runs like this: (§1)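 HT-29, HepG2 and MCF7 cells were treated in wells with increasing concentrations for 48 h at 37 °C, 5% CO₂. Total cell count was taken by haemocytometer. IC50 is the concentration inhibiting total count by 50%, from a best-fit curve of the value versus log concentration.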

Assay [3] concerns HepG2. The assay can be described thus: Cytotoxicity against human HepG2 cells assessed as compound concentration causing 30% reduction in formazan product formation after 48 hrs by MTS assay. It counts as functional. Conditions: HepG2, 48 h. In short, it runs like this:
(§2)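 HT-29, HepG2 and MCF7 cells were exposed to increasing concentrations for 48 h. MTS reagent was then added directly to the wells, incubated a further 4 h, and absorbance read at 490 nm. MAIC30 is the concentration reducing formazan formation by 30%, from a best-fit curve versus log concentration.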
In general terms: Tetrazolium dyes change colour on reduction, which living cells bring about.

Assay [4] concerns THP-1. In words: Cytotoxicity against human THP1 cells after 24 hrs by trypan blue exclusion assay. It counts as functional.
The test system of assay [5] is U-937. The assay can be described thus: Induction of apoptosis in human U937 cells expressing pMEP assessed as expression of Bcl-2 protein at 1 to 100 uM by acridine orange based microscopy. It counts as functional, cell-based. The procedure, abridged:
(§3)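 U937 stable transfectants carrying murine bcl-2 (U937mBCL2) or empty pMEP vector were kept in medium with hygromycin B 50 µg/mL. They were treated for 24 h with compound or DMSO. Apoptotic nuclei were scored by fluorescence microscopy after acridine orange staining; mean and SD of three determinations.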

Assay [6] concerns HepG2. In words: Cytotoxicity against human HepG2 cells assessed as cell viability after 48 hrs. It is filed as functional, cell-based. Conditions: HepG2, 48 h. The procedure, abridged:
as §1

The test system of assay [7] is HepG2. The assay can be described thus: Cytotoxicity against human HepG2 cells after 48 hrs by trypan blue exclusion assay. It counts as functional. The procedure, abridged:
(§4)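 Adherent HT-29, HepG2 and MCF7 cells were seeded in 96 wells with increasing concentrations and incubated 48 h at 37 °C, 5% CO₂. Trypan blue exclusion was done directly in the culture wells. CC30 is the concentration giving 30% cytotoxicity, from a best-fit curve versus log concentration.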

Assay [8] relates to THP-1. In words: Cytotoxicity against human THP1 cells assessed as cell viability after 24 hrs. It counts as functional, cell-based. Conditions: THP-1, 24 h.
In assay [9] the test system is HT-29. The assay can be described thus: Cytotoxicity against human HT-29 cells assessed as compound concentration causing 30% reduction in formazan product formation after 48 hrs by MTS assay. Conditions: HT-29, 48 h. It counts as functional. In short, it runs like this: as §2
Assay [10] deals with MCF7. In words: Cytotoxicity against human MCF7 cells after 48 hrs by trypan blue exclusion assay. It counts as functional. The procedure, abridged: as §4
The subject of assay [11] is MCF7. The assay can be described thus: Cytotoxicity against human MCF7 cells assessed as cell viability after 48 hrs. It counts as functional, cell-based. As to conditions: MCF7, 48 h. In short, it runs like this:
as §1

In assay [12] the test system is HT-29. In words: Cytotoxicity against human HT-29 cells after 48 hrs by trypan blue exclusion assay. It counts as functional. In short, it runs like this:
as §4

For assay [13], the system named is U-937. In words: Induction of apoptosis in human U937 cells at 100 uM after 24 hrs by acridine orange staining based microscopy. It is filed as functional, cell-based. In short, it runs like this:
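U937 cells were treated for 24 h at 37 °C with 1–100 µM compound or vehicle, then stained with acridine orange. Over 600 cells were scored by fluorescence microscopy; apoptosis was defined as uniformly stained nuclei with chromatin condensation or nuclear fragmentation. Mean and SD of at least three determinations.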

The test system of assay [14] is MOLT-3. In words: Cytotoxicity against human MOLT3 cells after 24 hrs by trypan blue exclusion assay. It is filed as functional.
Assay [15] concerns MOLT-3. The assay can be described thus: Induction of apoptosis in human MOLT3 cells after 24 hrs by acridine orange staining based fluorescence microscopy. It counts as functional. The procedure, abridged: (§5)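 HeLa, MOLT-3 and THP-1 cells were treated with increasing concentrations for 24 h, then stained with acridine orange and more than 600 cells scored by fluorescence microscopy for condensed or fragmented nuclei. AC30 is the concentration giving 30% apoptotic cells, from a best-fit curve versus log concentration.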

For assay [16], the system named is U-937. The assay can be described thus: Induction of apoptosis in human U937 cells expressing mouse Bcl-2 gene assessed as expression of Bcl-2 protein at 1 to 100 uM by acridine orange based microscopy. It counts as functional, cell-based. The procedure, abridged: as §3
Assay [17] concerns HeLa. The assay can be described thus: Induction of apoptosis in human HeLa cells after 24 hrs by acridine orange staining based fluorescence microscopy. It is filed as functional. In short, it runs like this: as §5
In assay [18] the test system is THP-1. The assay can be described thus: Induction of apoptosis in human THP1 cells after 24 hrs by acridine orange staining based fluorescence microscopy. It is filed as functional. The procedure, abridged: as §5
The test system of assay [19] is U-937. The assay can be described thus: Cytotoxicity against human U937 cells assessed as induction of cell death at 1 to 100 microM after 24 hrs by trypan blue exclusion method. It counts as functional, cell-based.
Assay [20] has as its system HeLa. In words: Cytotoxicity against human HeLa cells after 24 hrs by trypan blue exclusion assay. It is filed as functional. In short, it runs like this:
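MOLT-3, THP-1 or HeLa cells were grown in RPMI 1640 with 5–10% FBS; for THP-1 the medium also held 10 mM HEPES, 1 mM pyruvate and 4.5 g/L glucose. Cells were seeded in 96 wells with increasing compound concentrations and incubated 24 h at 37 °C, 5% CO₂. CC30 is the concentration giving 30% trypan blue-positive cells, taken from a best-fit curve of y versus log x.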

For assay [21], the system named is MCF7. The assay can be described thus: Cytotoxicity against human MCF7 cells assessed as compound concentration causing 30% reduction in formazan product formation after 48 hrs by MTS assay. It counts as functional. Conditions: MCF7, 48 h. The procedure, abridged:
as §2

The subject of assay [22] is HeLa. The assay can be described thus: Cytotoxicity against human HeLa cells assessed as cell viability after 24 hrs. It counts as functional, cell-based. In short, it runs like this:
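MOLT-3, THP-1 and HeLa cells were treated with increasing concentrations for 24 h at 37 °C, 5% CO₂. Total cells were counted by haemocytometer with trypan blue. IC50 is the concentration cutting total cell count by 50%, taken from a best-fit curve of the value versus log concentration.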

The source made the active and inactive calls. A value given as a limit tells only on which side of the number the result lay.

In the case of `CC(=O)OC[C@H]1O[C@@H](SSCc2ccc(CSS[C@@H]3O[C@H](COC(C)=O)[C@H](OC(C)=O)[C@H](OC(C)=O)[C@H]3OC(C)=O)cc2)[C@H](OC(C)=O)[C@@H](OC(C)=O)[C@H]1OC(C)=O`, the IC50 is > 100 µM with MOLT-3 [1]; 63 µM in the assay on HT-29 [2]; 51 µM with HepG2 [6]; > 100 µM in the assay with THP-1 [8]; 38 µM in the assay with MCF7 [11]; > 100 µM in the assay on HeLa [22]. The IC30 turned out to be 30 µM in the assay on HepG2 [3], 23 µM in the assay with HT-29 [9] and 63 µM with MCF7 [21]. The CC30 with THP-1 [4] is 93 µM; with HepG2 [7], 98 µM; in the assay with MCF7 [10], 69 µM; with HT-29 [12] it was 61 µM; in the assay on MOLT-3 [14], 29 µM; with HeLa [20], >100 µM. The outcome in the assay on U-937 [5], in the assay on U-937 [13] and with U-937 [19] was Active. Moreover, the values for the AC30 with MOLT-3 [15], in the assay on HeLa [17] and with THP-1 [18] were 24 µM, 62 µM and 88 µM, respectively. Besides, the outcome in the assay on U-937 [16] was inactive.
